The text below walks through data of ChEMBL document CHEMBL4266051, “Diterpenoids from Euphorbia dulcis with Potassium Ion Channel Inhibitory Activity with Selective G Protein-Activated Inwardly Rectifying Ion Channel (GIRK) Blocking Effect” (J Nat Prod, 2018).

Common to all, as to assay type: cell-based
For series [1], the target named is T1, Kir3.1/Kir3.4 (Homo sapiens) (UniProt P48549+P48544). Description: Inhibition of GIRK-1/4 channel (unknown origin) expressed in HEK293 cells at 10 uM by automated patch clamp method relative to control. The procedure, abridged: (§1)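 HEK-293 cells stably expressing GIRK1/4 (Kir3.1/3.4) K+ channels; whole-cell currents recorded by automated patch clamp. Compounds screened at 1 and 10 μM, two or three cells per condition. Current values corrected using the current measured in K+-free external solution as baseline. Inhibition expressed as % of GIRK current; mean ± SEM, n = 2–3.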
For orientation: Patch clamp records ionic current or voltage across a cell membrane.

The target of series [2] is T1, Kir3.1/Kir3.4 (Homo sapiens). Description: Inhibition of GIRK-1/4 channel (unknown origin) expressed in HEK293 cells at 1 uM by automated patch clamp method relative to control. The procedure, abridged: as §1
Series [3] deals with T2, hERG (KCNH2) (Homo sapiens, UniProt Q12809). The experiment in a line: Inhibition of human ERG expressed in HEK293 cells at 1 uM by automated patch clamp method relative to control. To be noted: HEK293 cells that express hERG. Summed up: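 Automated whole-cell patch clamp in HEK-293 cells stably transfected with hERG (Kv11.1) cDNA. Increasing concentrations (1 and 10 μM) applied, two cells each. Current amplitude inhibition expressed as %, means ± SEM. 10 μM amitriptyline used as reference blocker.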

The target of series [4] is T2, hERG (KCNH2). The experiment in a line: Inhibition of human ERG expressed in HEK293 cells at 10 uM by automated patch clamp method relative to control. To be noted: HEK293 cells that express hERG.
Series [5] addresses T1, Kir3.1/Kir3.4 (Homo sapiens). The experiment in a line: (§2) Inhibition of GIRK-1/4 channel (unknown origin) expressed in HEK293 cells by automated patch clamp method. Summed up:
(§3)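 Whole-cell currents by automated patch clamp in HEK-293 cells stably expressing GIRK1/4 (Kir3.1/3.4). Screening at 1 and 10 μM on two or three cells. Concentration-response at four concentrations (0.3, 1, 3, 10 μM) on five or six cells, used for IC50. Currents corrected to the K+-free external solution as baseline. Means ± SEM.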

The target of the next series is T3, Kir3.1/Kir3.4 (Homo sapiens, UniProt P48544+P48549).
T3 sequence (P48549 whole entry): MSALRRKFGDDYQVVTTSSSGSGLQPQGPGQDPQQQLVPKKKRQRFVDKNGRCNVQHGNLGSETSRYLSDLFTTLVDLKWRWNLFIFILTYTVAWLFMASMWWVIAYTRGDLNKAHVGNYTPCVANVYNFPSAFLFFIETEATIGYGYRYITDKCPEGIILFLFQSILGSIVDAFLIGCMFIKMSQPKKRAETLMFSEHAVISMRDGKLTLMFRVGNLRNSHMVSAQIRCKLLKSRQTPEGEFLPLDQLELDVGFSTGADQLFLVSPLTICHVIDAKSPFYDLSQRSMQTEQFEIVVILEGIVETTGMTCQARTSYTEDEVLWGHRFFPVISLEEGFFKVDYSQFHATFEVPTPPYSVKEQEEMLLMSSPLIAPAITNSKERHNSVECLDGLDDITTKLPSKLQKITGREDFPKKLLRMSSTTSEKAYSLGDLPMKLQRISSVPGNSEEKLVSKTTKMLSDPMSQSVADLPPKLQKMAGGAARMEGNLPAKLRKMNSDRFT
T3 sequence (P48544 whole entry): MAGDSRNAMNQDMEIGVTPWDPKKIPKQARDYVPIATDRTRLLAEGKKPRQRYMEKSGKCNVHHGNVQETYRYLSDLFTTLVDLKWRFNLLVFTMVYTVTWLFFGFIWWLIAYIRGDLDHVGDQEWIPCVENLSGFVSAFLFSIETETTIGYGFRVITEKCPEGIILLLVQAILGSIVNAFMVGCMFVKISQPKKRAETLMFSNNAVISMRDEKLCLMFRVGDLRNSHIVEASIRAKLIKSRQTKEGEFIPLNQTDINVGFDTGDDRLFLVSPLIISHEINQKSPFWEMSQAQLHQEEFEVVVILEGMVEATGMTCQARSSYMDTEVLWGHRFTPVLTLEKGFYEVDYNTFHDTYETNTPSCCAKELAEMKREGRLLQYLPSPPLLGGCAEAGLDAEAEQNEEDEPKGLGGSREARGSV
The series is described as §2. The procedure, abridged: as §3

T2 sequence (Q12809 whole entry): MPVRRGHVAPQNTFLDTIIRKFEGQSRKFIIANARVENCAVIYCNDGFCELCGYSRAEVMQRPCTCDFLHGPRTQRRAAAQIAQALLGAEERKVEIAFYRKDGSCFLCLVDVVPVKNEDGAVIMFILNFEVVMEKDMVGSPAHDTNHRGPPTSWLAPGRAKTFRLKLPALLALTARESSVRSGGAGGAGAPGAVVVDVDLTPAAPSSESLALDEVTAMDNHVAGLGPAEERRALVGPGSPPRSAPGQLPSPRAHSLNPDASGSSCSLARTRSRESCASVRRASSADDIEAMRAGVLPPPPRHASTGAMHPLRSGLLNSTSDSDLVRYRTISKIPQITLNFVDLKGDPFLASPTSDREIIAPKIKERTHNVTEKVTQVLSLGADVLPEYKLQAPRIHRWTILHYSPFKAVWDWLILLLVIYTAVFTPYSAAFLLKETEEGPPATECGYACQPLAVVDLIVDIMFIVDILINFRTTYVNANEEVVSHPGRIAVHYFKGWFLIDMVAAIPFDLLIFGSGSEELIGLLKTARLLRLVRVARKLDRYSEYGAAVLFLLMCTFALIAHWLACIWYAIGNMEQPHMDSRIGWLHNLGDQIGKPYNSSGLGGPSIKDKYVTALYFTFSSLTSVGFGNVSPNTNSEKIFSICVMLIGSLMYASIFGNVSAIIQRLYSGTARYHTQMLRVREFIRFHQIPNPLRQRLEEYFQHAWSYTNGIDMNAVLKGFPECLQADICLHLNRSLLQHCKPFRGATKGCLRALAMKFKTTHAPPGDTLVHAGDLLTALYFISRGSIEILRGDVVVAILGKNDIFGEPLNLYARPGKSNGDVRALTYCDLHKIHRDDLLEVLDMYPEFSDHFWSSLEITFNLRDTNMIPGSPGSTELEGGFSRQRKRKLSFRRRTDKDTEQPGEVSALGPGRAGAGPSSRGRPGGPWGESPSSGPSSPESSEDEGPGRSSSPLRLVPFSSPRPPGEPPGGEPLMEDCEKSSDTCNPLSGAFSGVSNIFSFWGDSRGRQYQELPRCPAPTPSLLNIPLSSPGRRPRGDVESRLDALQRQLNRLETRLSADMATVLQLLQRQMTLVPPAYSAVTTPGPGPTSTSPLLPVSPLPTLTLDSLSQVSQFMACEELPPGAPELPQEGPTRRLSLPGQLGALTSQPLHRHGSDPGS

`CC(=O)OCC(=O)O[C@@H]1[C@H]2[C@@H](OC(=O)c3ccccc3)[C@@H](C)C[C@]2(O)[C@@H](OC(C)=O)[C@]2(C)C[C@@]1(OC(C)=O)C[C@H]1C(=O)C(C)(C)C[C@@H]12`: the inhibition (usually the share of the control response that was lost under treatment) in series [1] amounted to 28.6%; in series [2], 17.7%.
In the case of `C/C=C(/C)C(=O)O[C@H]1C(C)=C[C@@]23C(=O)[C@@H](C=C(C)[C@@H](O)[C@]12O)[C@H]1[C@@H](C[C@H]3C)C1(C)C`, the inhibition is 52.3% in series [1], 23.8% in series [2] and “Dose-dependent effect” in series [5]. At hERG (KCNH2) [3], this molecule registered an inhibition at 1 µM of 1.8%. For the same molecule, at hERG (KCNH2) [4], the inhibition at 10 µM is 7.9%. Also, the IC50 (as a rule, the concentration that gives 50% inhibition) on Kir3.1/Kir3.4 was 12100 nM.
As to `CC(=O)O[C@@H]1[C@@H](OC(C)=O)C(C)(C)/C=C/[C@H](C)[C@H](OC(C)=O)[C@@]2(O)C[C@H](C)[C@H](OC(=O)c3ccccc3)[C@@H]2/C=C(\C)[C@@H]1O`, the inhibition came to 66.6% in series [1] and 16.8% in series [2].
On to `CC(=O)O[C@@H]1[C@@H](O)[C@@H](OC(C)=O)/C(C)=C/[C@H]2[C@@H](OC(=O)c3ccccc3)[C@@H](C)C[C@]2(O)[C@@H](OC(C)=O)[C@@H](C)/C=C/C1(C)C`, for which the inhibition in series [1] stood at 26.8%; in series [2], 16%.
`CC(=O)O[C@@H]1[C@@H](OC(C)=O)C(C)(C)/C=C/[C@H](C)[C@H](OC(C)=O)[C@@]2(O)C[C@H](C)[C@H](OC(=O)c3ccccc3)[C@@H]2/C=C(\C)[C@@H]1OC(C)=O`: the inhibition in series [1] was 83.4%; in series [2], 33.8%; in series [5] it was “Dose-dependent effect”. Further, at hERG (KCNH2) [3], the inhibition at 1 µM stood at 13.2%. On hERG (KCNH2) [4], testing at 10 µM gave an inhibition of 24%. This molecule also displayed an IC50 on Kir3.1/Kir3.4 of 1690 nM.
On to `C/C=C(/C)C(=O)OCC1(C)[C@H]2[C@@H]3C=C(C)[C@@H](O)[C@]4(O)[C@@H](OC(=O)/C(C)=C\C)C(C)=C[C@]4(C3=O)[C@H](C)C[C@H]21` (stereo partly specified), for which the values for the inhibition in series [1], in series [2] and in series [5] were 80.4%, 43.9% and “Dose-dependent effect”, respectively. For the same molecule, the inhibition at 1 µM at hERG (KCNH2) [3] came to 11.2%. Further, the inhibition at 10 µM against hERG (KCNH2) [4] came to 55.4%. For the same molecule, the IC50 against Kir3.1/Kir3.4 is 1450 nM.
On to `C/C=C(\C)C(=O)O[C@H]1/C(C)=C/[C@H]2[C@@H](OC(=O)c3ccccc3)[C@@H](C)C[C@]2(O)[C@@H](OC(=O)/C(C)=C/C)[C@@H](C)/C=C/C(C)(C)[C@H](OC(C)=O)[C@H]1OC(C)=O`, for which the figures for the inhibition in series [1] and in series [2] were 35.7% and 23.5%, respectively.
Regarding `C=C1CC[C@@H](OC(=O)/C=C/c2ccccc2)C(C)(C)/C=C/[C@H](C)C(=O)[C@@]2(O)C[C@H](C)[C@H](OC(=O)/C=C/c3ccccc3)[C@@H]2[C@H]1OC(C)=O`, the inhibition in series [1] is 23.7%; in series [2], 22.2%.
Regarding `CC(=O)O[C@@H]1[C@@H](OC(C)=O)C(C)(C)/C=C/[C@H](C)[C@H](O)[C@@]2(OC(C)=O)C[C@H](C)[C@H](OC(=O)c3ccccc3)[C@@H]2/C=C(\C)[C@@H]1OC(C)=O`, the figures for the inhibition in series [1], in series [2] and in series [5] were 66%, 27.2% and “Dose-dependent effect”, respectively. Besides, the inhibition at 1 µM against hERG (KCNH2) [3] was 11.2%. For the same molecule, at hERG (KCNH2) [4], testing at 10 µM gave an inhibition of 22.7%. Further, the IC50 on Kir3.1/Kir3.4 worked out at 3400 nM.
On to `CC(=O)O[C@H]1[C@@H](C)/C=C/C(C)(C)[C@H](O)[C@@H](O)[C@@H](O)/C(C)=C/[C@H]2[C@@H](OC(=O)c3ccccc3)[C@@H](C)C[C@@]21O`, for which the inhibition in series [1] was determined as 25.7%; in series [2] it was 15.7%.
`C/C=C(/C)C(=O)OCC1(C)[C@H]2[C@@H]3C=C(COC(C)=O)[C@@H](O)[C@]4(O)[C@@H](OC(=O)/C(C)=C\C)C(C)=C[C@]4(C3=O)[C@H](C)C[C@H]21` (stereo partly specified): the inhibition in series [1] amounted to 45.1%; in series [2], 16.4%.
`C/C=C(\C)C(=O)O[C@H]1[C@@H](C)/C=C/C(C)(C)[C@H](OC(C)=O)[C@@H](OC(C)=O)[C@@H](O)/C(C)=C/[C@H]2[C@@H](OC(=O)c3ccccc3)[C@@H](C)C[C@@]21O`: the results for the inhibition in series [1] and in series [2] were 60.8% and 15.3%, respectively.
The like results for `CC(=O)O[C@H]1/C(C)=C/[C@H]2[C@@H](OC(=O)c3ccccc3)[C@@H](C)C[C@]2(O)[C@@H](OC(C)=O)[C@@H](C)/C=C/C(C)(C)[C@H](O)[C@H]1O` were, in that order, 23.5% and 11.2%.
In series [2], `CCCNCC(O)COc1ccccc1C(=O)CCc1ccccc1` (stereo unspecified) showed an inhibition of 60.6 to 94.2%.
With `C/C=C(\C)C(=O)O[C@@H]1C[C@@H](OC(C)=O)C(C)(C)/C=C/[C@H](C)[C@H](OC(C)=O)[C@@]2(O)C[C@H](C)[C@H](OC(=O)c3ccccc3)[C@@H]2/C=C/1C`, the inhibition in series [1] was 88.7%; in series [2] it was 35.5%; in series [5], “Dose-dependent effect”. The molecule also displayed an inhibition at 1 µM against hERG (KCNH2) [3] of 10.8%. Besides, at 10 µM the inhibition on hERG (KCNH2) [4] was 24.9%. The molecule further registered an IC50 on Kir3.1/Kir3.4 of 1310 nM.
With `CC(=O)O[C@@H]1C[C@@H](OC(C)=O)C(C)(C)/C=C/[C@H](C)[C@H](OC(C)=O)[C@@]2(O)C[C@H](C)[C@H](OC(=O)c3ccccc3)[C@@H]2/C=C/1C` [EUPHORNIN], the inhibition is 78.7% in series [1], 31.1% in series [2] and “Dose-dependent effect” in series [5]. For the same molecule, the inhibition at 1 µM against hERG (KCNH2) [3] worked out at 3.3%. This molecule also yielded an inhibition at 10 µM against hERG (KCNH2) [4] of 19%. Moreover, the IC50 at Kir3.1/Kir3.4 was 2630 nM.
For `C/C=C(\C)C(=O)O[C@H]1/C(C)=C/[C@H]2[C@@H](OC(=O)c3ccccc3)[C@@H](C)C[C@]2(O)[C@@H](OC(C)=O)[C@@H](C)/C=C/C(C)(C)[C@H](OC(C)=O)[C@H]1OC(C)=O`, the inhibition in series [1] was 85%; in series [2] it was 38.5%; in series [5], “Dose-dependent effect”. Further, on hERG (KCNH2) [3], 1 µM produced 6.5% inhibition. At hERG (KCNH2) [4], this molecule registered an inhibition at 10 µM of 24.4%. For the same molecule, the IC50 against Kir3.1/Kir3.4 was 1600 nM.
